Here are results for 18 molecules from ChEMBL document CHEMBL3600341, “Discovery of a series of novel compounds with moderate anti-hepatitis C virus NS3 protease activity in vitro” (Bioorg Med Chem, 2015).

Molecules are shown by their SMILES. pIC50: −log10 of the molar value.

This assay in a line: Inhibition of HCV NS3/4A protease using RET S1 as substrate preincubated for 10 mins followed by substrate addition measured for 30 mins by FRET analysis. Also on record: species or system Hepacivirus hominis. Put shortly: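 NS3/4A protease activity followed by intramolecular FRET with quenched-fluorogenic substrate Ac-DED(EDANS)EEAbuY[COO]ASK(DABCYL). Buffer 30 mM HEPES pH 7.5, 40% glycerol, 10 mM DTT, 2% DMSO. Ten-dose 4-fold serial dilution of compound in DMSO; 10 min preincubation, substrate added to start. Kinetic read 30 min, ex 335 nm/em 495 nm. IC50 from percent inhibition versus inhibitor concentration.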
Usually pIC50 stands for the negative decadic logarithm of the IC50, by convention in mol/L. Lower therefore signals a high IC50. Consider `Cc1ccc(S(=O)(=O)NC(=O)[C@H](CC(C)C)NC(=O)[C@@H]2C[C@H](n3cc(-c4ccccc4)nn3)CN2C(=O)[C@@H](NC(=O)c2cccs2)C2CCCCC2)cc1`, for which the pIC50 was 5.72. In the case of `Cc1ccc(S(=O)(=O)NC(=O)[C@H](CC(C)C)NC(=O)[C@@H]2C[C@H](n3cc(-c4ccccc4)nn3)CN2C(=O)[C@@H](NC(=O)c2ccco2)C(C)(C)C)cc1` it was 4.47; in that of `Cc1ccc(S(=O)(=O)NC(=O)[C@H](CC(C)C)NC(=O)[C@@H]2C[C@H](n3cc(-c4ccccc4)nn3)CN2C(=O)[C@@H](NC(=O)c2ccccc2)C2CCCCC2)cc1`, 5.60. As for `Cc1ccc(S(=O)(=O)NC(=O)[C@H](CC(C)C)NC(=O)[C@@H]2C[C@H](n3cc(-c4ccccc4)nn3)CN2C(=O)[C@H](Cc2ccccc2)NC(=O)OC(C)(C)C)cc1`, the pIC50 is 5.23. In the case of `Cc1ccc(S(=O)(=O)NC(=O)[C@H](CC(C)C)NC(=O)[C@@H]2C[C@H](n3cc(-c4ccccc4)nn3)CN2C(=O)[C@H](Cc2ccccc2)NC(=O)C(C)C)cc1` it was less than 4.00; in that of `Cc1ccc(S(=O)(=O)NC(=O)[C@H](CC(C)C)NC(=O)[C@@H]2C[C@H](n3cc(-c4ccccc4)nn3)CN2C(=O)[C@H](Cc2c[nH]c3ccccc23)NC(=O)OC(C)(C)C)cc1`, 5.25. With `Cc1ccc(S(=O)(=O)NC(=O)[C@H](CC(C)C)NC(=O)[C@@H]2C[C@H](n3cc(-c4ccccc4)nn3)CN2C(=O)[C@@H](NC(=O)OC(C)(C)C)C(C)(C)C)cc1`, the pIC50 is less than 4.00. For the molecule `O=C(N[C@H](C(=O)N1C[C@@H](n2cc(-c3ccccc3)nn2)C[C@H]1C(=O)N[C@H](Cc1ccccc1)C(=O)NS(=O)(=O)C1CC1)C1CCCCC1)OCc1ccccc1`, the pIC50 is 5.35. Molecule `CC(C)(C)OC(=O)N[C@H](C(=O)N1C[C@@H](n2cc(-c3ccccc3)nn2)C[C@H]1C(=O)N[C@H](Cc1ccccc1)C(=O)NS(=O)(=O)C1CC1)C1CCCCC1` had a pIC50 of 4.14. In the case of `O=C(N[C@H](C(=O)N1C[C@@H](n2cc(-c3ccccc3)nn2)C[C@H]1C(=O)N[C@H](Cc1ccccc1)C(=O)NS(=O)(=O)C1CC1)C1CCCCC1)c1ccccc1` it was 5.13. In the case of `CC(C)C(=O)N[C@H](C(=O)N1C[C@@H](n2cc(-c3ccccc3)nn2)C[C@H]1C(=O)N[C@H](Cc1ccccc1)C(=O)NS(=O)(=O)C1CC1)C1CCCCC1` it was less than 4.00.

The molecule `CC(C)C[C@H](NC(=O)OC(C)(C)C)C(=O)N1C[C@@H](n2cc(-c3ccccc3)nn2)C[C@H]1C(=O)N[C@H](Cc1ccccc1)C(=O)NS(=O)(=O)C1CC1` showed a pIC50 of less than 4.00.

`CC(C)(C)OC(=O)N[C@@H](Cc1ccccc1)C(=O)N1C[C@@H](n2cc(-c3ccccc3)nn2)C[C@H]1C(=O)N[C@H](Cc1ccccc1)C(=O)NS(=O)(=O)C1CC1`: the pIC50 was 5.15.

`CC(C)(C)OC(=O)N[C@H](C(=O)N1C[C@@H](n2cc(-c3ccccc3)nn2)C[C@H]1C(=O)N[C@H](Cc1ccccc1)C(=O)NS(=O)(=O)C1CC1)C(C)(C)C`: the pIC50 was less than 4.00. On to `COc1ccc(C(=O)N[C@H]2C[C@@H](C(=O)N[C@@H](CC(C)C)C(=O)NS(=O)(=O)C3CC3)N(C(=O)[C@@H](NC(=O)OC(C)(C)C)C(C)(C)C)C2)cc1`, for which the pIC50 is less than 4.00. `CC(C)C[C@H](NC(=O)[C@@H]1C[C@H](NC(=O)c2ccc3ccccc3c2)CN1C(=O)[C@@H](NC(=O)OC(C)(C)C)C(C)(C)C)C(=O)NS(=O)(=O)C1CC1` showed a pIC50 of less than 4.00. `Cc1cccc(Nc2ccccc2C(=O)N[C@H]2C[C@@H](C(=O)N[C@@H](CC(C)C)C(=O)NS(=O)(=O)C3CC3)N(C(=O)[C@@H](NC(=O)OC(C)(C)C)C(C)(C)C)C2)c1C` gave a pIC50 of 5.68. In the case of `CCC[C@H](NC(=O)[C@@H]1[C@H]2CCC[C@H]2CN1C(=O)[C@@H](NC(=O)[C@@H](NC(=O)c1cnccn1)C1CCCCC1)C(C)(C)C)C(=O)C(=O)NC1CC1` [TELAPREVIR] it was 6.35.
